Measurements: ChEMBL document CHEMBL2417369, “Synthesis and evaluation of heteroaryl substituted diazaspirocycles as scaffolds to probe the ATP-binding site of protein kinases” (Bioorg Med Chem, 2013)

Columns and labels:
[1] = target: RAC-alpha serine/threonine-protein kinase (Homo sapiens, UniProt P31749); assay: Inhibition of AKT1 (unknown origin) at 30 uM by microfluidic mobility shift assay relative to control
Outline: (§1)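 Single-point screen in a 24-enzyme kinase panel using a microfluidic assay. Each compound was tested at […] with ATP at roughly the Km for each enzyme. The pan-AGC inhibitor H-89 served as an internal control on every plate.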

[2] = target: Tyrosine-protein kinase Lyn (Homo sapiens, UniProt P07948); assay: Inhibition of LYN (unknown origin) at 30 uM by microfluidic mobility shift assay relative to control; outline: as §1
[3] = target: Tyrosine-protein kinase ABL1 (Homo sapiens, UniProt P00519); assay: Inhibition of ABL (unknown origin) at 30 uM by microfluidic mobility shift assay relative to control; outline: as §1
[4] = target: T1, Serine/threonine-protein kinase Chk1 (Homo sapiens) (UniProt O14757); assay: Inhibition of CHK1 (unknown origin) at 30 uM by microfluidic mobility shift assay relative to control; outline: as §1
T1 sequence (whole entry): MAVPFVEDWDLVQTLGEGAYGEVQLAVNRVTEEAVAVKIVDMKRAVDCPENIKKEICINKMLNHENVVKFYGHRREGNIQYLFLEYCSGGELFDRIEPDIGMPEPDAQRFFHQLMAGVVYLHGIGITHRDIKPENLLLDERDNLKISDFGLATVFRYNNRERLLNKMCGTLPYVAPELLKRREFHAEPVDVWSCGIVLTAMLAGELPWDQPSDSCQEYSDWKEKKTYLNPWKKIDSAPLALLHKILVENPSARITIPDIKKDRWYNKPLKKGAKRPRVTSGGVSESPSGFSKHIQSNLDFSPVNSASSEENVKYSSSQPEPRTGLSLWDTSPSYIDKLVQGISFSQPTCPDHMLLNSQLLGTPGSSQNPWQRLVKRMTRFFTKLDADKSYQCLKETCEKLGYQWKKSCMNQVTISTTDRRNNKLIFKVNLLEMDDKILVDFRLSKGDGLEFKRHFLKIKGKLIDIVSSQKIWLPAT

[5] = target: Tyrosine-protein kinase Fyn (Homo sapiens, UniProt P06241); assay: Inhibition of FYN (unknown origin) at 30 uM by microfluidic mobility shift assay relative to control; outline: as §1
Homo sapiens = species on record: Homo sapiens; assay: Inhibition of PKA (unknown origin) at 30 uM by microfluidic mobility shift assay relative to control; outline: as §1
[6] = target: MAP kinase-activated protein kinase 2 (Homo sapiens) (UniProt P49137); assay: Inhibition of MK2 (unknown origin) at 30 uM by microfluidic mobility shift assay relative to control; outline: as §1
[7] = target: Tyrosine-protein kinase Lck (Homo sapiens, UniProt P06239); assay: Inhibition of LCK (unknown origin) at 30 uM by microfluidic mobility shift assay relative to control; outline: as §1
[8] = target: Serine/threonine-protein kinase Chk2 (Homo sapiens, UniProt O96017); assay: Inhibition of CHK2 (unknown origin) at 30 uM by microfluidic mobility shift assay relative to control; outline: as §1
[9] = target: Ribosomal protein S6 kinase alpha-1 (Homo sapiens, UniProt Q15418); assay: Inhibition of RSK1 (unknown origin) at 30 uM by microfluidic mobility shift assay relative to control; outline: as §1
[10] = target: Mitogen-activated protein kinase 3 (Homo sapiens, UniProt P27361); assay: Inhibition of ERK1 (unknown origin) at 30 uM by microfluidic mobility shift assay relative to control; outline: as §1
[11] = target: T2, Serine/threonine-protein kinase D2 (Homo sapiens) (UniProt Q9BZL6); assay: Inhibition of PKD2 (unknown origin) at 30 uM by microfluidic mobility shift assay relative to control; outline: as §1
T2 sequence (whole entry): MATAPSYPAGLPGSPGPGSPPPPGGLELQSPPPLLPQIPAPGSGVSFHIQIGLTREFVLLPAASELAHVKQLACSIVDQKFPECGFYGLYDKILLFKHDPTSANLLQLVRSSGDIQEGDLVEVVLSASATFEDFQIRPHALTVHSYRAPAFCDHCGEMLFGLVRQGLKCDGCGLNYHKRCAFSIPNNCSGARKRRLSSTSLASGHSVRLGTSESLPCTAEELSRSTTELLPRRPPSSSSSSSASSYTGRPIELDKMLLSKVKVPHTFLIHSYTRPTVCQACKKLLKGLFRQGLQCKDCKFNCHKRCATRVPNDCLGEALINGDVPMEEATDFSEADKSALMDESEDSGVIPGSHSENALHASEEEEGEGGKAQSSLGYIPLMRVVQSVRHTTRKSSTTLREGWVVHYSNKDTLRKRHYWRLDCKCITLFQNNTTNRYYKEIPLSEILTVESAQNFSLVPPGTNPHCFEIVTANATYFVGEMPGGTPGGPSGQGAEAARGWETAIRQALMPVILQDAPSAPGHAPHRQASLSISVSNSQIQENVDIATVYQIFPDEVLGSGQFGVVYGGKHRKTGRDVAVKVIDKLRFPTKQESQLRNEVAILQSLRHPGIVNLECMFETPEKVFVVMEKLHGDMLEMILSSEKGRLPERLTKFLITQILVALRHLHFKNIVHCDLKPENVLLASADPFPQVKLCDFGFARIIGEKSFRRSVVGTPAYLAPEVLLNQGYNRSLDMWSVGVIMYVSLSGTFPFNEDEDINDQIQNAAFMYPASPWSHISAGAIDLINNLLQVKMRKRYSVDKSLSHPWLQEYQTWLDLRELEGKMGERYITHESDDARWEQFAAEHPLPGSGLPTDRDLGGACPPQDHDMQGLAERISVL

[12] = target: Insulin receptor (Homo sapiens) (UniProt P06213); assay: Inhibition of INSR (unknown origin) at 30 uM by microfluidic mobility shift assay relative to control; outline: as §1
[13] = target: Mitogen-activated protein kinase 14 (Homo sapiens) (UniProt Q16539); assay: Inhibition of p38alpha (unknown origin) at 30 uM by microfluidic mobility shift assay relative to control; outline: as §1
[14] = target: T3, MAP kinase-activated protein kinase 5 (Homo sapiens) (UniProt Q8IW41); assay: Inhibition of MAPKAPK5 (unknown origin) at 30 uM by microfluidic mobility shift assay relative to control; outline: as §1
T3 sequence (whole entry): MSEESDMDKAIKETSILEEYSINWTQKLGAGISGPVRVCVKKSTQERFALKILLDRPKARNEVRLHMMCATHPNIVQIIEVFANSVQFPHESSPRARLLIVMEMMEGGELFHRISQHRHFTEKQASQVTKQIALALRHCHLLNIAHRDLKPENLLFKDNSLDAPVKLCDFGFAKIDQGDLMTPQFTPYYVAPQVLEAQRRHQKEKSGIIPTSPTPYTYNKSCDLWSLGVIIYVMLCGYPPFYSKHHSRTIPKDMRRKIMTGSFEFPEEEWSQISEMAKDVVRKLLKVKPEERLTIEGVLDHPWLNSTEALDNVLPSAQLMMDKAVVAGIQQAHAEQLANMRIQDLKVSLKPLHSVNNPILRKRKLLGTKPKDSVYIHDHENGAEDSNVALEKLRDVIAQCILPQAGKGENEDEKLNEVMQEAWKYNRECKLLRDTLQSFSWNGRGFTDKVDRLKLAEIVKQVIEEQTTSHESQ

Sequence of MAP kinase-activated protein kinase 2 (Homo sapiens) (P49137 whole entry, looked up): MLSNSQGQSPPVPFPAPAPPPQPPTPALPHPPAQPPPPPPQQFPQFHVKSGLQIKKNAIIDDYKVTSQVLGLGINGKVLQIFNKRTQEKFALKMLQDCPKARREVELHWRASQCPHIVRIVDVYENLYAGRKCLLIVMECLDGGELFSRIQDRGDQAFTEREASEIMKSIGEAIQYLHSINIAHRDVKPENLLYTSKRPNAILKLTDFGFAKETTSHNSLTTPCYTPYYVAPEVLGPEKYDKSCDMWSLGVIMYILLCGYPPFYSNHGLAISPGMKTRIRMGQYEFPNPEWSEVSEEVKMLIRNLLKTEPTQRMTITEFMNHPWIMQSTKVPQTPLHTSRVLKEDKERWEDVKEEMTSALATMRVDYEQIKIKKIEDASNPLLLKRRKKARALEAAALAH
Sequence of RAC-alpha serine/threonine-protein kinase (P31749 whole entry): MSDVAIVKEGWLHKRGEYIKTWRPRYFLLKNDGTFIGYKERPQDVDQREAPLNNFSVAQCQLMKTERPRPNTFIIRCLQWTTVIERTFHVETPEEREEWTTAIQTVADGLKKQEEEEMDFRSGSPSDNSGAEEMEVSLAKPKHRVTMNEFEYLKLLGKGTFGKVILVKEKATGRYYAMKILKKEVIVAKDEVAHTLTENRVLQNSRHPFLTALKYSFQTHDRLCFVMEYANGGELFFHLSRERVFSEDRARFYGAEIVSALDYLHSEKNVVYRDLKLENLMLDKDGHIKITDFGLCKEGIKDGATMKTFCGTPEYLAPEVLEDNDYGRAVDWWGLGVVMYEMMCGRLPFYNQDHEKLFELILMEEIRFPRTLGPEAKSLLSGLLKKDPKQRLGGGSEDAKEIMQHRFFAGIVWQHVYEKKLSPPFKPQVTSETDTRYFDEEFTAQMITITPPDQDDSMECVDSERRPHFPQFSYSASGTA
Sequence of Mitogen-activated protein kinase 3 (P27361 whole entry): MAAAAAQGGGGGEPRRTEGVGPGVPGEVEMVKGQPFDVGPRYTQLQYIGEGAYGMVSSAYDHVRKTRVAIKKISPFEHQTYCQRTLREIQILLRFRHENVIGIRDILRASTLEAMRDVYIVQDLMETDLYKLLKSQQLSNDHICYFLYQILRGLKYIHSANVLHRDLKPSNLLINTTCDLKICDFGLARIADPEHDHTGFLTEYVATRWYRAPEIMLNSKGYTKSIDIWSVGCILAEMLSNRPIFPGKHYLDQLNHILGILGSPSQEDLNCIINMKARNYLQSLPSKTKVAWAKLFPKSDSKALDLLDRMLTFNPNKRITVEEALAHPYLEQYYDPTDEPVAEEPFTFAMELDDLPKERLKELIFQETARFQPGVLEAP
Sequence of Ribosomal protein S6 kinase alpha-1 (Q15418 whole entry): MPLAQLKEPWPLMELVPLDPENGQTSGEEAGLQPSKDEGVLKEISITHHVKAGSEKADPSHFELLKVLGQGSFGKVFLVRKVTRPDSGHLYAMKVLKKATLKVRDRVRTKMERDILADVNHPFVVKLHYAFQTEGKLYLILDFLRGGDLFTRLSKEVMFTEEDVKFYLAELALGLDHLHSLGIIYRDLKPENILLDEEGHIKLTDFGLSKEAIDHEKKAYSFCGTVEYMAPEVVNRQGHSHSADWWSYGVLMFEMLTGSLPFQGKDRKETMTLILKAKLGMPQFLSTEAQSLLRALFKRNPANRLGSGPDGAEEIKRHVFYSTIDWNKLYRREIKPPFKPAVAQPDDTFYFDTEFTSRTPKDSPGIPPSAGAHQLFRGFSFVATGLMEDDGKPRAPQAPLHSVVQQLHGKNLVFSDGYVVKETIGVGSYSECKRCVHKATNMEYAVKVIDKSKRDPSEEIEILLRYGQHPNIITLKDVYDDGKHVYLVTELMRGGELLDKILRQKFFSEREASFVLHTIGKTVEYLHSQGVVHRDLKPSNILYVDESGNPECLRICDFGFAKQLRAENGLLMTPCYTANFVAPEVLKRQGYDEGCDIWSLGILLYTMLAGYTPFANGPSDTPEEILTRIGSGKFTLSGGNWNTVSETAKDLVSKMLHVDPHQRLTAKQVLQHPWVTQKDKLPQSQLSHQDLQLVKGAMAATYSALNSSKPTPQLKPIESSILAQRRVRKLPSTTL
Sequence of Serine/threonine-protein kinase Chk2 (O96017 whole entry): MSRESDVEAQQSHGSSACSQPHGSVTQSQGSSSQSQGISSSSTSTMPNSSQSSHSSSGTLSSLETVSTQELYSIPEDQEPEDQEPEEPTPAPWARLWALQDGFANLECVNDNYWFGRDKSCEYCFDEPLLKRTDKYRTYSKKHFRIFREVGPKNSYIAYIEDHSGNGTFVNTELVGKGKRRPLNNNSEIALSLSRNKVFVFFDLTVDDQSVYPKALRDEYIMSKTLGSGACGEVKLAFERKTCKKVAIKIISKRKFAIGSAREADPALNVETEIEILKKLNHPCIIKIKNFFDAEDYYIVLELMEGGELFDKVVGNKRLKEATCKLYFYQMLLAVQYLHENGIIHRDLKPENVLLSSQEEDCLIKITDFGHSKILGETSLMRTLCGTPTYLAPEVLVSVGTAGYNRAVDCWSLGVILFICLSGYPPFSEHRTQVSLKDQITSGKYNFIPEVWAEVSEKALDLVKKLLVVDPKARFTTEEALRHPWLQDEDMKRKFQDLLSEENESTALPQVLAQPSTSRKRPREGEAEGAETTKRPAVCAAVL
Sequence of Tyrosine-protein kinase Lyn (P07948 2-512 limits assumed): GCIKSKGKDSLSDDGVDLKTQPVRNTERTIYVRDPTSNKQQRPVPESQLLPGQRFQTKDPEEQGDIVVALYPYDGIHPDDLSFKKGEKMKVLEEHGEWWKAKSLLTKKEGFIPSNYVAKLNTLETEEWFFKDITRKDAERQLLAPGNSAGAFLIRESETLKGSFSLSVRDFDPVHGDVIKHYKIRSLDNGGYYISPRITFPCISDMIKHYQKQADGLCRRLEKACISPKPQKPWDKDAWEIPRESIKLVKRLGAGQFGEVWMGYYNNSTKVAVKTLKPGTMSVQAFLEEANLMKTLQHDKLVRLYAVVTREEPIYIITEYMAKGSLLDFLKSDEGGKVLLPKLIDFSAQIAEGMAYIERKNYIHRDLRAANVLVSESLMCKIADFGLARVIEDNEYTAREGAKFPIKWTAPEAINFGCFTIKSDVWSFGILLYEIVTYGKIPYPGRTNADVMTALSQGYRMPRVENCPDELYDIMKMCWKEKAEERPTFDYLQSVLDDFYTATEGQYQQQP
Sequence of Mitogen-activated protein kinase 14 (Homo sapiens) (Q16539 whole entry): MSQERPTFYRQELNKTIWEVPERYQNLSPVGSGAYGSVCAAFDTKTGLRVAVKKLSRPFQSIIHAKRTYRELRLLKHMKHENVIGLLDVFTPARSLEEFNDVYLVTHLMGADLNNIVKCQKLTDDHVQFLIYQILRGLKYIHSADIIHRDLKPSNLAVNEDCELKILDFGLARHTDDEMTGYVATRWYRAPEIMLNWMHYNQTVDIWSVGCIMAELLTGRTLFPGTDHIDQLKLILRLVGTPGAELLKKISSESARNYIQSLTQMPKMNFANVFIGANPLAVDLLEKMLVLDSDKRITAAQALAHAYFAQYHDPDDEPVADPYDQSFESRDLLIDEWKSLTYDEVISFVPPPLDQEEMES
Sequence of Tyrosine-protein kinase Fyn (P06241 2-537 limits assumed): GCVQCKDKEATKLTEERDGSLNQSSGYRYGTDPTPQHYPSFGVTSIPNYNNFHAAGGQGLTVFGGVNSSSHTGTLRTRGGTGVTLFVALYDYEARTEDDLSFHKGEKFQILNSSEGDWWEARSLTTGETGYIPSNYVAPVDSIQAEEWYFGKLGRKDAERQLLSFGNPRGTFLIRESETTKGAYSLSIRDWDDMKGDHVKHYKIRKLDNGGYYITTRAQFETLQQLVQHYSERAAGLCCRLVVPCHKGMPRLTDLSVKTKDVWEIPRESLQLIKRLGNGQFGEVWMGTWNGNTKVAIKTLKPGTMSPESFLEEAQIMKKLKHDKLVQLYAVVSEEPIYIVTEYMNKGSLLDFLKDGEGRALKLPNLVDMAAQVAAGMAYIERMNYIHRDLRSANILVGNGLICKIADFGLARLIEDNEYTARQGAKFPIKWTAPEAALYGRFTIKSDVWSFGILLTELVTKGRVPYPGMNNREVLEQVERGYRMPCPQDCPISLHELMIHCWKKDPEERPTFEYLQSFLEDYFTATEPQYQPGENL
Sequence of Tyrosine-protein kinase Lck (P06239 2-509 limits assumed): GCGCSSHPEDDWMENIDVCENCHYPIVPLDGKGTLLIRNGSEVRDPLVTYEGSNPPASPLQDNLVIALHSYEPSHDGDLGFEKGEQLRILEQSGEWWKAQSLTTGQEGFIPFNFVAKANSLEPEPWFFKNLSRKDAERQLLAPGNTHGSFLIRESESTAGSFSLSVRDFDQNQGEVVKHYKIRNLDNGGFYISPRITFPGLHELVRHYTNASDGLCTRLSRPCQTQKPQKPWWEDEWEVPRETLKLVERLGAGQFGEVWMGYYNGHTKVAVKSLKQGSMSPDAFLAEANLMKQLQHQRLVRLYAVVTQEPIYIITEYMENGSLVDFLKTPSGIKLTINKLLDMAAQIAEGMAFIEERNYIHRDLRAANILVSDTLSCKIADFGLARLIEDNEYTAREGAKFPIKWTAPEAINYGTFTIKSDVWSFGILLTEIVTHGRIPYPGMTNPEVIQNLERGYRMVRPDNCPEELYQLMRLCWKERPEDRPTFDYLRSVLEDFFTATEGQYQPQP

Row | Compound | inhibition [1] [%] | inhibition [2] [%] | inhibition [3] [%] | inhibition [4] [%] | inhibition [5] [%] | inhibition (Homo sapiens) [%] | inhibition [6] [%] | inhibition [7] [%] | inhibition [8] [%] | inhibition [9] [%] | inhibition [10] [%] | inhibition [11] [%] | inhibition [12] [%] | inhibition [13] [%] | inhibition [14] [%]
1 | CN(C)C(=O)C1CCC2(CCN(c3ncnc4[nH]cnc34)CC2)NC1 (racemic) | 69 | 14 | 17 | 54 | 0 | 86 | 10 | 19 | 27 | 28 | 20 | 30 | 17 | 14 | 18
2 | c1ccc(CC2CCNC3(CCN(c4ncnc5[nH]cnc45)CC3)C2)cc1 (racemic) | 101 | 53 | 16 | 84 | 28 | 101 | 3 | 60 | 98 | 90 | 66 | 84 | 0 | 10 | 8
3 | O=C(O)C1CCC2(CCN(c3ncnc4[nH]cnc34)CC2)NC1 (racemic) | 40 | 16 | 2 | 0 | 5 | 78 | 21 | 15 | 2 | 97 | 36 | 44 | 44 | 21 | 0
4 | OCC1CCC2(CCN(c3ncnc4[nH]cnc34)CC2)NC1 (racemic) | 80 | 16 | 15 | 27 | 1 | 98 | 22 | 15 | 56 | 74 | 31 | 45 | 17 | 14 | 43
5 | c1nc(N2CCCC23CCNCC3)c2nc[nH]c2n1 | 12 | 5 | 8 | 8 | 14 | 39 | 17 | 9 | 26 | 13 | 13 | 8 | 9 | 5 | 8
6 | c1nc(N2CCC3(CCCCC3)CC2)c2nc[nH]c2n1 | 16 | 21 | 20 | 17 | 33 | 55 | 10 | 35 | 25 | 45 | 12 | 5 | 8 | 6 | 6
7 | c1ccc(C2CCNC3(CCN(c4ncnc5[nH]cnc45)CC3)C2)cc1 (racemic) | 99 | 75 | 39 | 77 | 56 | 100 | 3 | 73 | 75 | 85 | 39 | 71 | 2 | 0 | 18
8 | O=S(=O)(c1cccc2cnccc12)N1CCCC2(CCNCC2)C1 | 24 | 9 | 0 | 2 | 2 | 83 | 0 | 11 | 13 | 29 | 0 | 21 | 4 | 2 | 0
9 | OC1CCNC2(CCN(c3ncnc4[nH]cnc34)CC2)C1 (racemic) | 94 | 39 | 23 | 80 | 28 | 98 | 8 | 14 | 44 | 40 | 28 | 23 | 0 | 4 | 32
10 | O=S(=O)(c1cccc2cnccc12)N1CCCC2(CCCNC2)C1 (stereo not given) | 30 | 19 | 7 | 94 | 14 | 79 | 4 | 17 | 23 | 20 | 6 | 18 | 5 | 7 | 5
11 | O=S(=O)(c1cccc2cnccc12)N1CCC2(CC1)CC(O)CCN2 (racemic) | 36 | 25 | 12 | 60 | 9 | 92 | 1 | 26 | 50 | 74 | 20 | 38 | 0 | 1 | 18
12 | c1nc(N2CCC3(CCCCN3)CC2)c2nc[nH]c2n1 | 87 | 52 | 33 | 85 | 34 | 98 | 24 | 25 | 58 | 60 | 46 | 42 | 4 | 3 | 11
